Experimental data reported in ChEMBL document CHEMBL1833921, “Synthesis and biological evaluation of phenstatin metabolites” (Bioorg Med Chem, 2011).

Tests used:
MDA-MB-468 = assay: Cytotoxicity against human MDA-MB-468 cells after 48 hrs by sulforhodamine B assay; format: functional; details: MDA-MB-468, 48 h
Hs-578T = assay: Cytotoxicity against human HS578T cells after 48 hrs by sulforhodamine B assay; format: functional
MDA-MB-231 = assay: Cytotoxicity against human MDA-MB-231/ATCC cells after 48 hrs by sulforhodamine B assay; format: functional; details: MDA-MB-231, 48 h
MCF7 = assay: Cytotoxicity against human MCF7 cells after 48 hrs by sulforhodamine B assay; format: functional; details: MCF7, 48 h
SF-539 = assay: Cytotoxicity against human SF539 cells after 48 hrs by sulforhodamine B assay; format: functional; details: SF-539, 48 h
SF-295 = assay: Cytotoxicity against human SF295 cells after 48 hrs by sulforhodamine B assay; format: functional; details: SF-295, 48 h
DU-145 = assay: Cytotoxicity against human DU145 cells after 48 hrs by sulforhodamine B assay; format: functional; details: DU-145, 48 h
UO-31 = assay: Cytotoxicity against human UO31 cells after 48 hrs by sulforhodamine B assay; format: functional; details: UO-31, 48 h
SN12C = assay: Cytotoxicity against human SN12C cells after 48 hrs by sulforhodamine B assay; format: functional
RXF 393 = assay: Cytotoxicity against human RXF393 cells after 48 hrs by sulforhodamine B assay; format: functional; details: RXF 393, 48 h
CAKI-1 = assay: Cytotoxicity against human Caki1 cells after 48 hrs by sulforhodamine B assay; format: functional; details: CAKI-1, 48 h
A498 = assay: Cytotoxicity against human A498 cells after 48 hrs by sulforhodamine B assay; format: functional; details: A498, 48 h
SK-OV-3 = assay: Cytotoxicity against human SKOV3 cells after 48 hrs by sulforhodamine B assay; format: functional; details: SK-OV-3, 48 h
NCI/ADR-RES = assay: Cytotoxicity against human NCI/ADR-RES cells after 48 hrs by sulforhodamine B assay; format: functional
OVCAR-5 = assay: Cytotoxicity against human OVCAR5 cells after 48 hrs by sulforhodamine B assay; format: functional; details: OVCAR-5, 48 h
OVCAR-4 = assay: Cytotoxicity against human OVCAR4 cells after 48 hrs by sulforhodamine B assay; format: functional; details: OVCAR-4, 48 h
OVCAR-3 = assay: Cytotoxicity against human OVCAR3 cells after 48 hrs by sulforhodamine B assay; format: functional; details: OVCAR-3, 48 h
UACC-62 = assay: Cytotoxicity against human UACC62 cells after 48 hrs by sulforhodamine B assay; format: functional; details: UACC-62, 48 h
SK-MEL-28 = assay: Cytotoxicity against human SK-MEL-28 cells after 48 hrs by sulforhodamine B assay; format: functional; details: SK-MEL-28, 48 h
SK-MEL-2 = assay: Cytotoxicity against human SK-MEL-2 cells after 48 hrs by sulforhodamine B assay; format: functional; details: SK-MEL-2, 48 h
MDA-MB-435 = assay: Cytotoxicity against human MDA-MB-435 cells after 48 hrs by sulforhodamine B assay; format: functional; details: MDA-MB-435, 48 h
M14 = assay: Cytotoxicity against human M14 cells after 48 hrs by sulforhodamine B assay; format: functional; details: M14, 48 h
KM12 = assay: Cytotoxicity against human KM12 cells after 48 hrs by sulforhodamine B assay; format: functional; details: KM12, 48 h
HCT-15 = assay: Cytotoxicity against human HCT15 cells after 48 hrs by sulforhodamine B assay; format: functional; details: HCT-15, 48 h
HCT-116 = assay: Cytotoxicity against human HCT116 cells after 48 hrs by sulforhodamine B assay; format: functional; details: HCT-116, 48 h
NCI-H522 = assay: Cytotoxicity against human NCI-H522 cells after 48 hrs by sulforhodamine B assay; format: functional; details: NCI-H522, 48 h
COLO 205 = assay: Cytotoxicity against human COLO205 cells after 48 hrs by sulforhodamine B assay; format: functional; details: COLO 205, 48 h
NCI-H460 = assay: Cytotoxicity against human NCI-H460 cells after 48 hrs by sulforhodamine B assay; format: functional; details: NCI-H460, 48 h
EKVX = assay: Cytotoxicity against human EKVX cells after 48 hrs by sulforhodamine B assay; format: functional
NCI-H322M = assay: Cytotoxicity against human NCI-H322M cells after 48 hrs by sulforhodamine B assay; format: functional
A549 [1] = assay: Cytotoxicity against human A549/ATCC cells after 48 hrs by sulforhodamine B assay; format: functional; details: A549, 48 h
K562 = assay: Cytotoxicity against human K562 cells after 48 hrs by sulforhodamine B assay; format: functional; details: K562, 48 h
CCRF-CEM = assay: Cytotoxicity against human CCRF-CEM cells after 48 hrs by sulforhodamine B assay; format: functional
HL-60(TB) = assay: Cytotoxicity against human HL-60(TB) cells after 48 hrs by sulforhodamine B assay; format: functional; details: HL-60, 48 h
[2] = Inhibition of bovine brain tubulin polymerization after 30 mins by turbidimetry analysis; set-up: species or system Bos taurus
Outline: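 Lyophilized bovine brain tubulin (97%) reconstituted to 5 mg/mL in 80 mM PIPES pH 6.9, 2 mM MgCl₂, 0.5 mM EGTA, 1.0 mM GTP and 5% glycerol. Compound in DMSO was added to this solution in a quartz cuvette at 0 °C. Assembly was followed as the rise in absorbance at 340 nm at 37 °C. IC₅₀ is the molar concentration halving the extent of assembly after 30 min.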

SF-268 = assay: Cytotoxicity against human SF268 cells after 48 hrs by sulforhodamine B assay; format: functional; details: SF-268, 48 h
HCC 2998 = assay: Cytotoxicity against human HCC2998 cells after 48 hrs by sulforhodamine B assay; format: functional; details: HCC 2998, 48 h
HT-29 = assay: Cytotoxicity against human HT29 cells after 48 hrs by sulforhodamine B assay; format: functional; details: HT-29, 48 h
A549 [3] = assay: Cytotoxicity against human A549 cells after 48 hrs by sulforhodamine B assay; format: functional; details: A549, 48 h
HL-60 = assay: Cytotoxicity against human HL60 cells after 48 hrs by sulforhodamine B assay; format: functional; details: HL-60, 48 h

SMILES	GI50 (MDA-MB-468) [µM]	GI50 (Hs-578T) [µM]	GI50 (MDA-MB-231) [µM]	GI50 (MCF7) [µM]	GI50 (SF-539) [µM]	GI50 (SF-295) [µM]	GI50 (DU-145) [µM]	GI50 (UO-31) [µM]	GI50 (SN12C) [µM]	GI50 (RXF 393) [µM]	GI50 (CAKI-1) [µM]	GI50 (A498) [µM]	GI50 (SK-OV-3) [µM]	GI50 (NCI/ADR-RES) [µM]	GI50 (OVCAR-5) [µM]	GI50 (OVCAR-4) [µM]	GI50 (OVCAR-3) [µM]	GI50 (MDA-MB-435) [µM]	IC50 [2] [µM]	GI50 (HT-29) [µM]	further results
COc1ccc(C(=O)c2cc(OC)c(O)c(OC)c2)cc1OC	1.97	4.92	4.79	0.433	2.96	2.08	4.49	2.16	6.68	1.88	3.01	3.36	2.2	0.854	12.9	> 100	2.33	0.273	> 100	–	GI50 (UACC-62): 8.41 µM; GI50 (SK-MEL-28): 9.46 µM; GI50 (SK-MEL-2): 5.29 µM; GI50 (M14): 0.902 µM; GI50 (KM12): 1.09 µM; GI50 (HCT-15): 2.07 µM; GI50 (HCT-116): 2.5 µM; GI50 (NCI-H522): 3.64 µM; GI50 (COLO 205): 14.2 µM; GI50 (NCI-H460): 3.44 µM; GI50 (EKVX): > 100 µM; GI50 (NCI-H322M): 3.44 µM; GI50 (A549 [1]): 59.1 µM; GI50 (K562): 0.666 µM; GI50 (CCRF-CEM): 4.05 µM; GI50 (HL-60(TB)): 1.25 µM
COc1ccc(C(=O)c2cc(OC)c(OC)c(OC)c2)c(O)c1O [HYDROXYPHENSTATIN]	–	–	–	–	–	0.12	0.144	–	–	–	–	–	–	–	–	–	–	–	0.8	–	–
COc1cc(C(=O)c2ccc3c(c2)oc(=O)n3S(C)(=O)=O)cc(OC)c1OC	2.82	3.16	4.85	4.43	2.36	1.61	3.04	6.81	7.79	4.63	2.64	3.11	2.84	2.03	5.77	22.3	1.56	0.289	> 100	–	GI50 (SF-268): 7.95 µM; GI50 (UACC-62): 5.3 µM; GI50 (SK-MEL-28): 11.3 µM; GI50 (SK-MEL-2): 5.11 µM; GI50 (M14): 1.36 µM; GI50 (KM12): 1.15 µM; GI50 (HCT-15): 2 µM; GI50 (HCT-116): 2.31 µM; GI50 (HCC 2998): 6.75 µM; GI50 (NCI-H522): 2.34 µM; GI50 (COLO 205): 2.5 µM; GI50 (NCI-H460): 2.64 µM; GI50 (EKVX): 4.58 µM; GI50 (NCI-H322M): 5.38 µM; GI50 (A549 [1]): 4.68 µM; GI50 (K562): 0.588 µM; GI50 (CCRF-CEM): 3.35 µM; GI50 (HL-60(TB)): 2.52 µM
COc1cc(C(=O)c2ccc(OC)c(O)c2OC)cc(OC)c1O	0.864	0.358	2.16	1.01	0.611	1.4	0.818	16.6	13.7	0.755	1.9	1.7	0.912	0.515	4.92	100	0.363	0.282	14.9	–	GI50 (SF-268): 4.25 µM; GI50 (UACC-62): 5.01 µM; GI50 (SK-MEL-28): 100 µM; GI50 (SK-MEL-2): 100 µM; GI50 (M14): 0.455 µM; GI50 (KM12): 0.409 µM; GI50 (HCT-15): 0.611 µM; GI50 (HCT-116): 1.41 µM; GI50 (HCC 2998): 2.89 µM; GI50 (NCI-H522): 0.29 µM; GI50 (COLO 205): 4.83 µM; GI50 (NCI-H460): 1.97 µM; GI50 (EKVX): 4.76 µM; GI50 (NCI-H322M): 4.99 µM; GI50 (A549 [1]): 3.47 µM; GI50 (K562): 0.153 µM; GI50 (CCRF-CEM): 0.896 µM; GI50 (HL-60(TB)): 0.364 µM
COc1ccc(C(=O)c2cc(OC)c(OC)c(OC)c2)c(OC)c1N	–	–	–	0.0106	–	0.0199	0.0274	–	–	–	–	0.0221	–	–	–	–	0.0202	< 10	10	0.0323	GI50 (A549 [3]): 0.039 µM; GI50 (HL-60): 0.0331 µM
COc1ccc(C(=O)c2cc(OC)c(OC)c(OC)c2)c(OC)c1NC(C)=O	–	–	–	9.6	–	0.293	0.292	–	–	–	–	0.0855	–	–	–	–	3.3	–	> 50	4.33	GI50 (A549 [3]): 4.62 µM; GI50 (HL-60): 3.53 µM
COc1ccc(C(=O)c2cc(OC)c(OC)c(OC)c2)c(N)c1	–	–	–	0.023	–	–	0.036	–	–	–	–	–	–	–	–	–	–	–	0.4	0.042	–
COc1ccc(/C=C/c2cc(OC)c(OC)c(OC)c2)c(O)c1O	–	–	–	–	–	–	0.512	–	–	–	–	–	–	–	–	–	–	–	1.9	–	–
COc1ccc(C(=O)c2cc(OC)c(OC)c(OC)c2)cc1N	–	–	–	–	–	–	–	–	–	–	–	–	–	–	–	–	–	–	1.5	0.033	GI50 (A549 [3]): 0.057 µM; GI50 (HL-60): 0.03 µM
